The values that follow come from ChEMBL document CHEMBL2046412, “Xanthine oxidase inhibitory activity of constituents of Cinnamomum cassia twigs” (Bioorg Med Chem Lett, 2012).

Each structure is given as a SMILES string. Where only a bound is given, the exact number is not on record here.

In assay [1] the target is T1, Xanthine dehydrogenase/oxidase (Homo sapiens, UniProt P47989). The assay is described as follows: Inhibition of xanthine oxidase- mediated uric acid formation at 50 ug/mL after 5 mins by spectrophotometry.
T1 sequence (P47989 whole entry): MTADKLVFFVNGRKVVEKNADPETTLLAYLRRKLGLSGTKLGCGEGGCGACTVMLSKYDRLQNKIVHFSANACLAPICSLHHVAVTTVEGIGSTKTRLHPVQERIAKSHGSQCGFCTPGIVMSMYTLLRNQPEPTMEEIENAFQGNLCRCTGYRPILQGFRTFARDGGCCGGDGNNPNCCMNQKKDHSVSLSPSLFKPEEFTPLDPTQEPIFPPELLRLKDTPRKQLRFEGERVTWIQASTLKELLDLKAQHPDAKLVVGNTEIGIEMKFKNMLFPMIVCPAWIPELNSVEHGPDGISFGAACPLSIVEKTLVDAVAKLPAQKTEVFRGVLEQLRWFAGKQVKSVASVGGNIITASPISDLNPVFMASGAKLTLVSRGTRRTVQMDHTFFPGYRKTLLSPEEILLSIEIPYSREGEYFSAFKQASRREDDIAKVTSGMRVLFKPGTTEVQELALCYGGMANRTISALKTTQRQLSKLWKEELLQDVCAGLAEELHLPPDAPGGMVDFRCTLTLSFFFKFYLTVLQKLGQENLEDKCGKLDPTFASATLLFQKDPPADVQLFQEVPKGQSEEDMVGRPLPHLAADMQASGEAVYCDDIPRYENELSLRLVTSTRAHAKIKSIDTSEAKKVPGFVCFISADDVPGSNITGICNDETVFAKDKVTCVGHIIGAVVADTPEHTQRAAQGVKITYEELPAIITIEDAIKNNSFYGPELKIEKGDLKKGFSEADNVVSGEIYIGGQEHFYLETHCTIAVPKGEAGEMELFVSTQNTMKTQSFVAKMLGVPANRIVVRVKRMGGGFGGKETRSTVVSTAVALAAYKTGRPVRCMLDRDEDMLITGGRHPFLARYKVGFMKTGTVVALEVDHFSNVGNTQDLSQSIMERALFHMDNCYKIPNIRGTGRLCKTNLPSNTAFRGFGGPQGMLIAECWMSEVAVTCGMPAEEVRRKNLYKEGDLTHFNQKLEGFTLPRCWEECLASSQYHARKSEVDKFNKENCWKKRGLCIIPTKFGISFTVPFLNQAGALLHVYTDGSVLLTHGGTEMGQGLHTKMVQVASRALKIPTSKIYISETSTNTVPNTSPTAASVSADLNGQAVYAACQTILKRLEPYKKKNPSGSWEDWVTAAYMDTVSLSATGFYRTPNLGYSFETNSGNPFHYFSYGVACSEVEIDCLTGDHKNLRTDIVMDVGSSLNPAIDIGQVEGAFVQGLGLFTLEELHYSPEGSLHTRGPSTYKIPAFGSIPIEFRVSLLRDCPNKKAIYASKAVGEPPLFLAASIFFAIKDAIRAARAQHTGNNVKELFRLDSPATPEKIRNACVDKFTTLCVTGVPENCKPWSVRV
For assay [2], the target named is T1, Xanthine dehydrogenase/oxidase. As to the kind of experiment: Inhibition of xanthine oxidase- mediated uric acid formation after 5 mins by spectrophotometry. Summed up: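 Inhibition was taken relative to uric acid formed in the uninhibited control, and IC50 was derived from the mean of triplicate measurements.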

As a reminder, the inhibition is the change of the read-out against control, counted positive when it falls. Broadly, the IC50 is the point on the concentration scale where inhibition reaches its midpoint. Higher therefore signals weaker potency in that assay. In the case of `O=C/C=C/c1ccccc1`, the inhibition at 50 µg/mL in assay [1] turned out to be 96.7%. This compound gave an IC50 in assay [2] of 59 µM.

For the compound `O=C/C=C/c1ccccc1O` [2-HYDROXYCINNAMALDEHYDE], the inhibition at 50 µg/mL in assay [1] is 94.2%. The IC50 in assay [2] was 98.5 µM.

With `O[C@@H]1[C@@H](O)[C@@H](OC/C=C/c2ccccc2)O[C@H](CO[C@@H]2OC[C@H](O)[C@H](O)[C@H]2O)[C@H]1O` [ROSAVIN], the inhibition at 50 µg/mL in assay [1] was 18.7%. In assay [2], this compound showed an IC50 of more than 117 µM.

`COC(=O)CCc1ccccc1O[C@@H]1O[C@H](CO)[C@@H](O)[C@H](O)[C@H]1O` [METHYL DIHYDROMELILOTOSIDE] showed an inhibition at 50 µg/mL in assay [1] of 22.4%. For the same compound, the IC50 in assay [2] is more than 146 µM.

`COc1cc(O[C@@H]2O[C@H](CO)[C@@H](O)[C@H](O)[C@H]2O)ccc1Oc1ccc(O[C@@H]2O[C@H](CO)[C@@H](O)[C@H](O)[C@H]2O)c(OC)c1` [CINNACASOLIDE C] returned an inhibition at 50 µg/mL in assay [1] of 28.2%. The IC50 in assay [2] was more than 85.2 µM.

Compound `O=C(O)/C=C/c1ccccc1O` [O-COUMARIC ACID] came in with an inhibition at 50 µg/mL in assay [1] of 73.2%. Moreover, in assay [2], the IC50 was 196 µM.

In turn, `COc1ccccc1/C=C/C=O` returned an inhibition at 50 µg/mL in assay [1] of 95.8%. The compound further showed an IC50 in assay [2] of 85.1 µM.

`COc1cc(/C=C/C=O)ccc1O` [CONIFERYL ALDEHYDE] came in with an inhibition at 50 µg/mL in assay [1] of 72.5%. For the same compound, the IC50 in assay [2] was 204 µM.

`COC(=O)c1cccc(O[C@@H]2O[C@H](CO[C@@H]3OC[C@](O)(CO)[C@H]3O)[C@@H](O)[C@H](O)[C@H]2O)c1` [CINNACASOLIDE A] yielded an inhibition at 50 µg/mL in assay [1] of 22.2%. The compound further registered an IC50 in assay [2] of more than 112 µM.

The compound `O=C(O)CCc1ccccc1O[C@@H]1O[C@H](CO)[C@@H](O)[C@H](O)[C@H]1O` [DIHYDROMELILOTOSIDE] registered an inhibition at 50 µg/mL in assay [1] of 45.4%. Besides, the IC50 in assay [2] was more than 152 µM.

For the compound `OC/C=C/c1ccccc1O[C@@H]1O[C@H](CO[C@@H]2OC[C@](O)(CO)[C@H]2O)[C@@H](O)[C@H](O)[C@H]1O` [CINNACASOLIDE B], in assay [1], at 50 µg/mL the inhibition was 35.4%. This compound also registered an IC50 in assay [2] of more than 113 µM.

`OC/C=C/c1ccccc1` [CINNAMIC ALCOHOL]: the inhibition at 50 µg/mL in assay [1] came out at 47.6%. The IC50 in assay [2] is more than 373 µM.

Consider `O=C(O)/C=C/c1ccccc1` [CINNAMIC ACID], for which the inhibition at 50 µg/mL in assay [1] turned out to be 93.4%. For the same compound, inhibition in assay [2] was half-maximal at 178 µM (IC50).
